# Statin myotox sup = protects C2C12 myotubes from simvastatin toxicity | rescue of ATP level, % at 7.49 µM | ATP luminescence, 48 h; scaled: DMSO 0, geranylgeraniol control 100 | AID 602340 | 330,000 tested, 0.78% active;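 active = mean ATP rescue above about 67%, or every replicate alone reaching that limit, limit read from the data, passing the limit was not always enough; inconclusive = no clear call, values can overlap the other calls; inactive = mean under the limit and some replicate under it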;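 also: myotubes were challenged with 10 µM simvastatin during compound exposure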
# SIRT5 inh = blocks human SIRT5 desuccinylation of peptide; Q9NXA8; Purified SirT5, succinyl-peptide AMC, trypsin-coupled fluorescence; inhibition, % at 15 µM; 330,000 tested, 1.1% active; in the data active = inhibition above about 15%; inconclusive = no clear call, values can overlap the other calls
# Target sequence (Q9NXA8 whole entry, looked up): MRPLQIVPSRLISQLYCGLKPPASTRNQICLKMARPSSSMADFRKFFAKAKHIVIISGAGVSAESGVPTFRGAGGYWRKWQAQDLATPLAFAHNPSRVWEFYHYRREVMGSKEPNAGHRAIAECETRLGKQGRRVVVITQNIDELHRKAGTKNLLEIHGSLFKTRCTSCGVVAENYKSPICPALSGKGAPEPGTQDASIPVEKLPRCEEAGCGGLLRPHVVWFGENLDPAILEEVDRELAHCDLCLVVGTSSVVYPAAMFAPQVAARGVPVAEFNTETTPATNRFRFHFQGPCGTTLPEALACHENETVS
# DENV2 CPE = protects cells from dengue virus 2 cytopathic effect; DENV2-infected cells, cytopathic effect rescue, plate reader; CPE inhibition, % at 9.99 µM; 350,000 tested, 1.7% active; AID 651640; in the data active = CPE inhibition above about 20%, passing the limit was not always enough; inconclusive = no clear call, values can overlap the other calls; tested in BHK-21 cells;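 also: 0% = median of neutral control wells and 100% = median of positive control wells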
# PGC1a acetyl inh = modulators of PGC1a acetylation | 350,000 tested, 0.17% active | U2OS PGC1a acetylation, AlphaScreen anti-acetyl-lysine; with virally co-expressed GCN5 acetyltransferase | inhibition, % at 15.6 µM;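 active = every replicate shows inhibition of at least 40%; inconclusive = mean inhibition at least 40% but some replicate below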;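 also: 0% = neutral control wells and 100% = positive control wells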
# S100A4 MyoIIA = inhibitors of human S100A4 binding to myosin IIA peptide; AID 652163; 360,000 tested, 0.14% active; inhibition, % at 10.7 µM; P26447; S100A4/TAMRA-MyoIIA peptide fluorescence polarization;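 active = mean inhibition of at least 70% across replicates, with every replicate also reaching that level; inconclusive = mean inhibition reaches 70% but some replicates fall short; inactive = mean inhibition below 70%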
# Target sequence (P26447 whole entry, looked up): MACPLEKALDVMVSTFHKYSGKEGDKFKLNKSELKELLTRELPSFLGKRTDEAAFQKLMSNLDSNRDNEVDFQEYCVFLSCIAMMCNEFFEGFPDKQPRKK
#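 System – human S100A4 monomer protein, biochemical binding assay · Buffer or medium – Calcium-containing HEPES buffer, pH 7.2 · Timing – 5 min between mix addition and reading · Also added – TAMRA-labelled myosin IIA heavy-chain peptide probe, 5 nM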
# Starred values were filed as active, the others as inactive; ? = inconclusive; · = no result shown; ! = not confirmed by another sample. This is a sample that favours compounds with a hit; in the whole collection about 2.9% have one here.
SMILES,Statin myotox sup,SIRT5 inh,DENV2 CPE,PGC1a acetyl inh,S100A4 MyoIIA
CO[C@H]1CN(C)C(=O)c2cc(NS(=O)(=O)c3ccc(Oc4ccccc4)cc3)ccc2OC[C@H](C)NC[C@H]1C,-10,28*,4,-12,3
C[C@@H]1CCCCO[C@H](CN(C)S(=O)(=O)c2ccc(F)cc2)[C@@H](C)CN([C@H](C)CO)C(=O)c2cc(NC(=O)CCCN(C)C)ccc2O1,·,3,34*,4,4
C[C@H]1CCCCO[C@@H](CN(C)Cc2ccc(C(F)(F)F)cc2)[C@@H](C)CN([C@@H](C)CO)C(=O)c2cc(NS(=O)(=O)c3ccc(F)cc3)ccc2O1,·,20*,-8,-1,-19
COc1ccc2c3c([nH]c2c1)[C@H](CO)N(Cc1ccccn1)CC31CN(C(C)=O)C1,·,·,47*,-2,·
Cc1cccc(NC(=O)C2CCN(S(=O)(=O)c3cccc4nsnc34)CC2)n1,14,-3,·,-17,-4
COc1ccc(CN(CCNC(=O)CCCCC(=O)NCCN(Cc2ccc(OC)cc2)C(C)C)C(C)C)cc1,·,-2,30*,·,-3
CC(C)(O)C#Cc1ccc([C@@H]2[C@H]3CN(S(C)(=O)=O)CCCCN3[C@H]2CO)cc1,6,·,·,-17,·
COC(=O)c1ccc(CSc2nc3c(cnn3-c3ccc(C)c(C)c3)c(=O)[nH]2)o1,132*,·,·,-2,·
C[C@@H]1CCCCO[C@@H](CN(C)S(=O)(=O)c2ccc(F)cc2)[C@@H](C)CN([C@@H](C)CO)C(=O)c2cc(NC(=O)CCCN(C)C)ccc2O1,·,-2,-4,-1,2
Cc1noc(C)c1S(=O)(=O)N(C)C[C@@H]1OCCCC[C@H](C)Oc2ccc(NS(C)(=O)=O)cc2C(=O)N([C@H](C)CO)C[C@@H]1C,·,-1,2,3,6
CC(C)NC(=O)Nc1ccc2c(c1)C(=O)N([C@H](C)CO)C[C@H](C)[C@H](CN(C)CC1CCCCC1)OCCCC[C@H](C)O2,·,-1,-5,-11,12
O=C(c1ccccc1)c1ccc(Cn2cc(CCCO)nn2)cc1,150*,-2,-6,-6,-7
C[C@@H]1CN([C@@H](C)CO)C(=O)Cc2cc(NS(=O)(=O)c3cccs3)ccc2O[C@H]1CN(C)CC1CCCCC1,11,15*,-6,-14,36
COc1ccc(CNC(=O)N(C)C[C@H]2OCc3ccccc3-c3ccccc3C(=O)N([C@H](C)CO)C[C@@H]2C)cc1,14,-1,-1,2,7
COc1ccccc1NC(=O)N[C@@H]1CC[C@@H](CC(=O)NCc2ccc(Cl)c(Cl)c2)O[C@@H]1CO,-8,-6,-7,8,10
O=C(NC1CCCN(Cc2ccc(Cl)cc2)C1)c1ccccc1C(F)(F)F (centres undefined),-11,-1,2,47*,1
COc1ccc(OC)c(C2=NOC(C(=O)Nc3c(C)n(C)n(-c4ccccc4)c3=O)C2)c1 (centres undefined),-2,7,81*,-2,-2
CCOC(=O)c1[nH]c(C)c(C(=O)NCC2CCCO2)c1C (centres undefined),75*,·,·,10,·
CN(C)C(=O)c1ccc(-c2ccc3c(c2)[C@H]2[C@H](CCN2C(=O)C2CCOCC2)[C@@H](CO)N3C)cc1,-3,17*,·,-9,-16
Cn1c(CN2CCOCC2)nnc1SCC(N)=O,3,·,·,-2,·
C[C@@H]1CN([C@@H](C)CO)C(=O)c2cc(NC(=O)Cc3cn(C)c4ccccc34)ccc2O[C@H]1CN(C)C(=O)Nc1ccc(F)cc1,28,-1,2,-13,-3
C[C@@H]1CN([C@H](C)CO)S(=O)(=O)c2ccc(C3=CCCC3)cc2O[C@@H]1CN(C)C(=O)c1ccccn1,-29,-1,-1,-6,18
C[C@@H]1CCCCO[C@@H](CN(C)C(=O)CCC(F)(F)F)[C@H](C)CN([C@H](C)CO)C(=O)c2cc(NC(=O)c3ccncc3)ccc2O1,·,2,21*,-2,-8
O=C(NC1CCCC1)C(c1ccc(F)cc1)N(C(=O)Cc1cccs1)c1ccc2c(c1)OCCO2 (centres undefined),26,·,·,3,·
O=C(O)[C@]1(S(=O)(=O)c2ccccc2)C[C@@H]2ON=C(c3cccc(Br)c3)[C@@H]2C1,-8,-5,25*,-11,-1
SMILES,Statin myotox sup,SIRT5 inh,DENV2 CPE,PGC1a acetyl inh,S100A4 MyoIIA
C[C@@H]1CCCCO[C@H](CN(C)C)[C@@H](C)CN([C@H](C)CO)C(=O)c2cc(NS(=O)(=O)c3ccc(F)cc3)ccc2O1,0,-15,-2,-33,10
COc1ccc(CN(C)C[C@@H]2Oc3ccc(NC(=O)C4CCCCC4)cc3C(=O)N([C@@H](C)CO)C[C@@H]2C)cc1,-9,-4,38*,3,28
CC(C)CC#Cc1ccc([C@H]2[C@@H](CO)N3CCCCN(S(=O)(=O)Cc4ccccc4)C[C@H]23)cc1,·,0,-3,-29,13
O=C(C[C@@H]1C[C@@H]2c3cc(NC(=O)C4CCC4)ccc3O[C@@H]2[C@H](CO)O1)NCc1ccc(Cl)cc1,-8,-3,-4,6,5
CO[C@@H]1CN(C)C(=O)c2cc(NC(=O)c3cccc(F)c3)ccc2OC[C@H](C)NC[C@H]1C,22,3,8,1,0
Cc1cc(Cl)c(S(=O)(=O)N2CCSCC2)cc1OCC(N)=O,-6,·,·,-6,·
CC(C)CC#Cc1ccc2c(c1)O[C@@H](CN(C)S(C)(=O)=O)[C@H](C)CN([C@@H](C)CO)S2(=O)=O,-43,2,3,3,-7
CO[C@H]1CN(C)C(=O)c2ccc(NC(=O)Nc3ccc(C(F)(F)F)cc3)cc2OC[C@H](C)NC[C@H]1C,-8,15*,2,0,-2
CC=Cc1ccc2n(c1=O)C[C@@H]1[C@@H](CO)[C@H](C(=O)NCC)N(Cc3ccccc3Cl)[C@H]21 (mixture of isomers),7,·,·,·,·
C[C@H](CO)N1C[C@H](C)[C@H](CN(C)Cc2ccc(C(=O)Nc3ccccc3N)cc2)Oc2ccc(NC(=O)Cc3cn(C)c4ccccc34)cc2C1=O,97*,23*,-10,8,-31
O=C1CNC[C@@H]2[C@@H](c3ccc(C#CC4CCCC4)cc3)[C@H](CO)N12,·,-1,11,1,-12
CCC(=O)Oc1ccc(C(CC)C(CC)c2ccc(OC(=O)CC)cc2)cc1 (centres undefined),-1,0,42*,4,0
COc1ccccc1-c1ccc([C@@H]2[C@@H](CO)N(C(=O)C3CC3)C23CN(C(C)=O)C3)cc1,·,0,79*,-2,0
N#Cc1c(/N=C/c2cc(Br)cs2)sc2c1CCC2,68*,·,·,4,·
O=C(CSc1ccsc1[N+](=O)[O-])NCc1ccccc1,9,2,3,·,104*
Nc1ncnc(NCc2ccccc2)c1[N+](=O)[O-],·,-3,14,·,-5
C[C@H](NC(=O)C[C@@H]1CC[C@@H]2[C@H](COC[C@H](O)CN2C(=O)Nc2ccccc2)O1)c1ccccc1,-2,3,34*,2,1
CO[C@@H]1CN(C)C(=O)c2ccc(NC(=O)c3ccc(F)cc3)cc2OC[C@H](C)N(C(=O)CC2CC2)C[C@@H]1C,-2,3,1,-11,-9

# Screens from PubChem BioAssay.
